The source made the active and inactive calls. The calls are words filed in the database; no cut-off is given here.
Assays:
SH-SY5Y = test: Neuroprotective activity against human SH-SY5Y cells co-cultured with 10 uM compound pretreated BV-2 cells exposed to amyloid beta (1 to 42) assessed as cell viability measured after 24 hrs by MTT assay (reference value: 80.62 +/- 0.86%); format: functional; details: read-out: Activity
[1] = biological target: T1, Amyloid-beta precursor protein (Homo sapiens, UniProt P05067); test: Inhibition of amyloid beta (1 to 42) (unknown origin) aggregation incubated for 48 hrs by ThioflavinT staining based fluorescence assay
T1 sequence (P05067 whole entry): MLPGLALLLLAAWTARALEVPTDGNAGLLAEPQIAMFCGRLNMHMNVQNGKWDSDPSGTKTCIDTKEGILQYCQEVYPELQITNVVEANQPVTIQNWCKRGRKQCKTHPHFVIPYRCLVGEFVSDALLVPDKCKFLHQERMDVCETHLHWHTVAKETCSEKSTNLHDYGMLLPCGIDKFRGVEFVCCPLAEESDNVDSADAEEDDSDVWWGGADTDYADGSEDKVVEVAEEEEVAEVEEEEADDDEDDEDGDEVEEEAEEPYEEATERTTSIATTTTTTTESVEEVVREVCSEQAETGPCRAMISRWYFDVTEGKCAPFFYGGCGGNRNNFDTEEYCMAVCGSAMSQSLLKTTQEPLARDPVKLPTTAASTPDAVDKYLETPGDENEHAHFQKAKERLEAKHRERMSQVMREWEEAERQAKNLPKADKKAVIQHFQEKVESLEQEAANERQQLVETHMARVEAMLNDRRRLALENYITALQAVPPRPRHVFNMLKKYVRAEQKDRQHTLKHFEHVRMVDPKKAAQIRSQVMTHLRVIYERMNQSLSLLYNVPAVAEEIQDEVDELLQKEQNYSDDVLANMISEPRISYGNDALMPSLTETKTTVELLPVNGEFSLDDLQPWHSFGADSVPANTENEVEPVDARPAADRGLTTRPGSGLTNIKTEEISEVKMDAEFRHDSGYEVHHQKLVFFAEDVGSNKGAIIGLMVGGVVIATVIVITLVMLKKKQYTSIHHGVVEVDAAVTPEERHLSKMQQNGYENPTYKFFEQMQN

[2] = biological target: T1, Amyloid-beta precursor protein; test: Inhibition of amyloid beta (1 to 42) aggregation in mouse BV-2 cells exposed to amyloid-beta (1 to 42) (unknown origin) at 10 uM measured after 24 to 48 hrs by thioflavin T staining based fluorescence assay; format: cell-based; details: time 24-48 hrs
BV-2 [3] = test: Neuroprotective activity in amyloid beta (1 to 42)-induced inflammation in mouse BV-2 cells assessed as TNFalpha mRNA expression at 10 uM measured after 24 hrs by SYBR green staining based qRT-PCR analysis (reference value: 1.73 +/- 0.22%); format: functional
[4] = Induction of ROS generation in mouse BV-2 cells at 10 uM measured after 24 hrs by DCFH-DA staining based fluorescence assay; format: toxicity, cell-based; details: bv-2, 24 h
Method in brief: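 BV-2 cells seeded overnight at 1 × 10^4/well, compound alone (no Aβ). Cells loaded with 20 μM (final) DCFH-DA for 30 min at 37 °C, washed, then given conditioned medium for 24 h. Fluorescence read at ex […] nm. Expressed as % of control; n = 3 in triplicate, one-way ANOVA with LSD.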

BV-2 [5] = test: Neuroprotective activity in amyloid beta (1 to 42)-induced cytotoxicity in mouse BV-2 cells assessed as cell viability at 10 uM measured after 24 hrs by MTT assay (reference value: 54.96 +/- 1.12%); format: functional; details: read-out: Activity
BV-2 [6] = test: Cytotoxicity against mouse BV-2 cells assessed as reduction in cell viability at 10 uM measured after 24 hrs by MTT assay; format: toxicity, cell-based; details: bv-2, 24 h
Method in brief: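 BV-2 microglia grown in DMEM with 10% FBS, HEPES and Glutamax at 37 °C, 5% CO2, seeded overnight at 1 × 10^4 cells/well. Compound alone at 0–200 μM (range extended lower where needed) for 24 h. MTT 2 h at 37 °C, formazan dissolved in DMSO, A570 read. Used to pick non-toxic concentrations.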

BV-2 [7] = test: Neuroprotective activity in amyloid beta (1 to 42)-induced inflammation in mouse BV-2 cells assessed as change in IL-6 mRNA expression at 10 uM measured after 24 hrs by SYBR green staining based qRT-PCR analysis; format: functional, cell-based
BV-2 [8] = test: Neuroprotective activity in amyloid beta (1 to 42)-induced oxidative stress in mouse BV-2 cells assessed as intracellular ROS level at 10 uM measured after 24 hrs by DCFH-DA staining based fluorescence assay (reference value: 150.91 +/- 0.49%); format: functional
[9] = biological target: T1, Amyloid-beta precursor protein; test: Inhibition of amyloid beta (1 to 42) (unknown origin) aggregation at 100 uM incubated for 48 hrs by ThioflavinT staining based fluorescence assay relative to control
Method in brief: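 Compound in DMSO (1 μl of a 1 mM solution) mixed with 9 μl of 25 μM Aβ1–42 in Tris pH 7.4. Incubated 48 h at 37 °C without agitation, then 200 μl of 5 μM ThT added. Fluorescence read at ex 446/em 500 nm; % inhibition vs DMSO control, solvent blank subtracted.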

BV-2 [10] = test: Neuroprotective activity in amyloid beta (1 to 42)-induced inflammation in mouse BV-2 cells assessed as IL-1beta mRNA expression at 10 uM measured after 24 hrs by SYBR green staining based qRT-PCR analysis (reference value: 1.53 +/- 0.13%); format: functional
[11] = Octanol/water partition coefficient, log P of the compound incubated for 2 hrs under shaking condition by HPLC analysis; format: physicochemical
Method in brief: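 Shake-flask log P: 10 mM stock (DMSO, or octanol for highly lipophilic compounds) partitioned between mutually saturated octanol and water at three phase ratios. Shaken 2 h at 25 ± 1 °C, phases separated, each phase quantified by C18 HPLC-UV. Mobile phase 0.1% formic acid:methanol 40:60; log P averaged over the three ratios.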

IC50 [1]: 14.1 µM
inhibition [2]: Active
inhibition [9]: > 50%
logP at 2 h [11]: 4.92
SMILES: COc1cc(/C=C/C(=O)OCc2cn(-c3ccc(Oc4ccccc4)cc3)nn2)ccc1O
viability at 10 µM (SH-SY5Y): 87.2%
Activity (BV-2 [3]): 1.19%
Activity [4]: Non-Toxic
viability at 10 µM (BV-2 [5]): 62.9%
Activity (BV-2 [6]): Non-Toxic
Activity (BV-2 [7]): inactive
Activity (BV-2 [8]): 105.68%
Activity (BV-2 [10]): 8.29%

From ChEMBL document CHEMBL5584325, “Discovery of novel coumarin triazolyl and phenoxyphenyl triazolyl derivatives targeting amyloid beta aggregation-mediated oxidative stress and neuroinflammation for enhanced neuroprotection” (RSC Med Chem, 2024)
